Our source for the MIC and Time values is ChEMBL document CHEMBL1147117, “Novel synthetic antimicrobial peptides against Streptococcus mutans” (2007).

A word on the MIC: it is the least concentration at which growth counts as inhibited. Low values mean a more susceptible organism, high ones a less susceptible organism.

Where a SMILES comes first, the peptide text is derived from it.

Common to all, as to type: functional
In assay [1] the test system is Streptococcus mutans. Description: Antibacterial activity against Streptococcus mutans after 16 to 20 hrs. Summed up: (§1)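 Broth microdilution in TH broth or Veillonella medium. Overnight cultures grown to OD600 0.75 to 0.8 were diluted to 1 x 10^5 CFU/ml. Peptide was serially diluted 1:2 from 500 or 512 µg/ml down to 1.95 or 2 µg/ml, with a methanol solvent control. Incubation was 16 to 20 h at 37°C, anaerobic, without shaking. MIC was read visually as the last clear well. Run in triplicate.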

A further assay has as its system Streptococcus mitis. As to the kind of experiment: Antibacterial activity against Streptococcus mitis ATCC 903 after 16 to 20 hrs. Summed up:
as §1

For the next assay, the system named is Lacticaseibacillus casei. As to the kind of experiment: Antibacterial activity against Lactobacillus casei ATCC 4646 after 16 to 20 hrs. Summed up: as §1
A further assay relates to Streptococcus gordonii. As to the kind of experiment: Antibacterial activity against Streptococcus gordonii Challis DL1 after 16 to 20 hrs. An outline of the steps:
as §1

For another assay, the system named is Streptococcus sanguinis. As to the kind of experiment: Antibacterial activity against Streptococcus sanguinis NY101 after 16 to 20 hrs. An outline of the steps:
as §1

For a further assay, the system named is Veillonella atypica. Description: Antibacterial activity against Veillonella atypica PK1910 after 16 to 20 hrs. Summed up:
as §1

For assay [2], the system named is Streptococcus mutans. Description: Bactericidal activity against Streptococcus mutans UA159 assessed as time required to kill 3 log10 of recoverable CFU/ml at 25 ug/ml relative to untreated control. An outline of the steps:
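Time-kill assay. Overnight UA159 cultures were diluted in medium to 0.5 x 10^6 to 1 x 10^6 CFU/ml and exposed to 25 µg/ml peptide. At each time point a 10-µl aliquot was diluted 1:50 into growth medium and plated on TH agar; whole 1-ml samples were plated when survivors were below 3,000 CFU/ml. TC is the time for survivors to fall 3 log10 below untreated CFU/ml. Repeated 3 to 5 times.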

`Cl.N=C(N)NCCC[C@H](NC(=O)[C@H](CCCNC(=N)N)NC(=O)[C@@H](N)CCCNC(=N)N)C(=O)N[C@@H](CCCCN)C(=O)N[C@@H](Cc1c[nH]c2ccccc12)C(=O)N[C@@H](Cc1c[nH]c2ccccc12)C(=O)N[C@@H](CCCCN)C(=O)O` (H-RRRKWWK-OH): in the assay with Streptococcus mutans [1], it took 125 µg/mL to inhibit growth (MIC). The same measure, in the same setting: for H-AKRLLKVLKRF-NH2 the value was 16 µg/mL; for H-AQAAHQAAHAAHQF-NH2, above 125 µg/mL. Still for that read-out and setting: for H-AQAAKQAAKAAKQF-NH2 the value was above 125 µg/mL.

In the assay on Streptococcus mutans [1], H-ATHLLHALQRF-NH2 registered an MIC above 250 µg/mL. Still for that read-out and setting: for H-FHYFWHWFHRF-NH2 the value was 125 µg/mL. H-FKKFWKWFRRF-NH2: the MIC came out at 32 µg/mL against Streptococcus mitis; 32 µg/mL against Lacticaseibacillus casei; 32 µg/mL in the assay with Streptococcus gordonii; 32 µg/mL against Streptococcus sanguinis; 8 µg/mL against Streptococcus mutans [1]; 16 µg/mL with Veillonella atypica.

For the compound H-FKKFWKWFRRFGGGRWRRLLKKLHHLLH-NH2, the MIC in the assay on Streptococcus mutans [1] stood at 16 µg/mL. H-FKKFWKWFRRFGGGRWRWRWF-NH2: the minimum inhibitory concentration (MIC) in the assay on Streptococcus mitis was determined as 64 µg/mL; against Lacticaseibacillus casei it was 8 µg/mL; in the assay on Streptococcus gordonii, 32 µg/mL; against Streptococcus sanguinis it was 16 µg/mL; against Streptococcus mutans [1], 4 µg/mL; against Veillonella atypica, 8 µg/mL.

H-FKTFLKWLHRF-NH2: the lowest concentration to inhibit growth with Streptococcus mutans [1] (MIC) was 24 µg/mL. The compound H-FKTFLQWLHRF-NH2 gave an MIC with Streptococcus mutans [1] of 16 µg/mL.

For the compound H-IKQLLHFFQRF-NH2, the MIC was determined as 64 µg/mL in the assay with Streptococcus mitis; 32 µg/mL in the assay with Lacticaseibacillus casei; 32 µg/mL in the assay on Streptococcus gordonii; 64 µg/mL against Streptococcus sanguinis; 24 µg/mL against Streptococcus mutans [1]; 64 µg/mL against Veillonella atypica.

In turn, H-IKQLLHFFQRFGGGRWRRLLKKLHHLLH-NH2 yielded an MIC against Streptococcus mutans [1] of 16 µg/mL. In the case of H-IKQLLHFFQRFGGGRWRWRWF-NH2, the MIC was 64 µg/mL in the assay with Streptococcus mitis; 16 µg/mL with Lacticaseibacillus casei; 32 µg/mL with Streptococcus gordonii; 16 µg/mL in the assay with Streptococcus sanguinis; 4 µg/mL with Streptococcus mutans [1]; 8 µg/mL against Veillonella atypica. As to H-IKTLLHFFQRF-NH2, in the assay with Streptococcus mutans [1], the MIC amounted to 32 µg/mL. The same measure, in the same setting: for H-KLAENVKEILR-NH2 the value was above 250 µg/mL; for H-KLAQKVKRVLR-OH, above 125 µg/mL. The compound H-KLFKRWKHLFR-OH returned an MIC in the assay with Streptococcus mutans [1] of 31.2 µg/mL. On the same count and under the same terms, for H-KLKKLLKHLHHLLH-NH2 the value was 8 µg/mL. Still for that read-out and setting: for H-KLKKLLKKLKKLLK-OH the value was 8 µg/mL; for H-KLKKLLKRWRRWWR-OH, 8 µg/mL. On the same count and under the same terms, the same measure for H-KLLQTFKQIFR-OH: above 250 µg/mL; for H-KLLQTFNQIFR-OH: above 125 µg/mL. On to H-KLVEQLKEIFR-OH, for which the MIC against Streptococcus mutans [1] is above 250 µg/mL.

As to H-KLVQQLKNIFR-OH, the MIC with Streptococcus mutans [1] is above 125 µg/mL. Same read-out and setting: the same measure for H-LKLLKKLLKLLKKF-NH2: 8 µg/mL. Take H-LKQFVHFIHRF-NH2: the MIC with Streptococcus mutans [1] stood at 32 µg/mL. In the assay on Streptococcus mutans [1], H-LKQFVKFIHRF-NH2 returned an MIC of 24 µg/mL. For H-LKRFLKWFKRF-NH2, the MIC with Streptococcus mitis was determined as 64 µg/mL; against Lacticaseibacillus casei it was 16 µg/mL; in the assay with Streptococcus gordonii, 32 µg/mL; against Streptococcus sanguinis, 16 µg/mL; against Streptococcus mutans [1], 8 µg/mL; against Veillonella atypica, 32 µg/mL.

As for H-LKRFLKWFKRFGGGRWRWRWF-NH2, the MIC against Streptococcus mitis worked out at 64 µg/mL; in the assay with Lacticaseibacillus casei, 16 µg/mL; in the assay on Streptococcus gordonii, 64 µg/mL; with Streptococcus sanguinis it was 16 µg/mL; in the assay with Streptococcus mutans [1], 4 µg/mL; in the assay on Veillonella atypica it was 8 µg/mL. In turn, H-LQLLKQLLKLLKQF-NH2 gave an MIC with Streptococcus mutans [1] of 8 µg/mL. Still for that read-out and setting: the same measure for H-LYHFLHWFQRF-NH2: 125 µg/mL; for H-RALHEAKEALK-OH: above 250 µg/mL.

With H-RALKRIKHVLK-OH, in the assay on Streptococcus mutans [1], the MIC is above 125 µg/mL.

Regarding H-RILKELKNLFK-OH, in the assay on Streptococcus mutans [1], the minimum inhibitory concentration (MIC) is above 250 µg/mL.

On to H-RLLKRFKHLFK-OH, for which the MIC against Streptococcus mutans [1] turned out to be 31.2 µg/mL. The same measure, in the same setting: the same measure for H-RRRFWWR-OH: 31.2 µg/mL.

In turn, H-RRRKWWK-OH gave a minimal inhibitory concentration (MIC) against Streptococcus mutans [1] of 250 µg/mL.

For the compound H-RRRRWWK-OH, in the assay on Streptococcus mutans [1], the minimal inhibitory concentration (MIC) is 125 µg/mL. The same measure, in the same setting: the same measure for H-RRRRWWW-OH: 16 µg/mL. As to H-RRRWWWF-NH2, the MIC turned out to be 32 µg/mL against Streptococcus mitis; 16 µg/mL with Lacticaseibacillus casei; 32 µg/mL in the assay on Streptococcus gordonii; 16 µg/mL against Streptococcus sanguinis; 4 µg/mL against Streptococcus mutans [1]; 64 µg/mL in the assay on Veillonella atypica. The Time with Streptococcus mutans [2] was 220 min. Take H-RRRWWWFASASARRRWWWF-NH2: the MIC against Streptococcus mutans [1] amounted to 32 µg/mL. In the assay on Streptococcus mutans [2], the Time turned out to be 480 min. On the same counts, the results for H-RRRWWWFGGGRRRWWWF-NH2 are 16 µg/mL and 270 min. For H-RRRWWWFPSGSPRRRWWWF-NH2, in that order: 32 µg/mL and 420 min. Turning to H-RRRWWWFRRRWWWF-NH2, the lowest concentration to inhibit growth in the assay on Streptococcus mutans [1] (MIC) was 16 µg/mL. In the assay with Streptococcus mutans [2], the Time turned out to be 60 min. H-RRRWWWK-OH returned an MIC against Streptococcus mutans [1] of 31.2 µg/mL. In the case of H-RRRWWWR-OH, inhibition of growth in the assay on Streptococcus mutans [1] (MIC) required 32 µg/mL. Still for that read-out and setting: the same measure for H-RRWKRRK-OH: 500 µg/mL; for H-RRWWRRF-NH2: 4 µg/mL.

Regarding H-RRWWRRK-OH, in the assay with Streptococcus mutans [1], the minimal inhibitory concentration (MIC) is 125 µg/mL.

For H-RRWWRRW-OH, the MIC against Streptococcus mutans [1] is 16 µg/mL.

In turn, H-RVLNQVKQILK-OH displayed a minimal inhibitory concentration (MIC) in the assay on Streptococcus mutans [1] above 125 µg/mL.

For the compound H-RVLQEIKQILK-OH, the MIC with Streptococcus mutans [1] is above 250 µg/mL. Regarding H-RWRKRWK-OH, 125 µg/mL was the least that counted as inhibitory in the assay on Streptococcus mutans [1] (MIC). Take H-RWRRLLKKLHHLLH-NH2: the minimal inhibitory concentration (MIC) in the assay with Streptococcus mitis came out at 32 µg/mL; against Lacticaseibacillus casei, 16 µg/mL; against Streptococcus gordonii, 16 µg/mL; against Streptococcus sanguinis it was 16 µg/mL; against Streptococcus mutans [1] it was 8 µg/mL; against Veillonella atypica, 4 µg/mL. For H-RWRRLLKKLHHLLHGGGFKKFWKWFRRF-NH2, the minimal inhibitory concentration (MIC) in the assay on Streptococcus mitis is 32 µg/mL; with Lacticaseibacillus casei, 8 µg/mL; against Streptococcus gordonii, 16 µg/mL; in the assay with Streptococcus sanguinis, 16 µg/mL; in the assay with Streptococcus mutans [1], 4 µg/mL; against Veillonella atypica it was 8 µg/mL. H-RWRRLLKKLHHLLHGGGIKQLLHFFQRF-NH2: the MIC against Streptococcus mutans [1] stood at 16 µg/mL. Same read-out and setting: the same measure for H-RWRRWWRHFHHFFH-NH2: 8 µg/mL. Turning to H-RWRWRWF-NH2, the MIC was determined as 32 µg/mL with Streptococcus mitis; 32 µg/mL against Lacticaseibacillus casei; 32 µg/mL in the assay on Streptococcus gordonii; 32 µg/mL in the assay with Streptococcus sanguinis; 125 µg/mL against Streptococcus mutans [1]; 64 µg/mL against Veillonella atypica. Moreover, the Time in the assay with Streptococcus mutans [2] came out at 220 min. For the compound H-RWRWRWFASASARWRWRWF-NH2, in the assay on Streptococcus mutans [1], 16 µg/mL was the least that counted as inhibitory (MIC). The Time in the assay with Streptococcus mutans [2] came to 45 min.

For H-RWRWRWFGGGFKKFWKWFRRF-NH2, the minimum inhibitory concentration (MIC) is 64 µg/mL against Streptococcus mitis; 8 µg/mL against Lacticaseibacillus casei; 16 µg/mL against Streptococcus gordonii; 8 µg/mL in the assay with Streptococcus sanguinis; 4 µg/mL in the assay on Streptococcus mutans [1]; 8 µg/mL in the assay on Veillonella atypica. Take H-RWRWRWFGGGIKQLLHFFQWRF-NH2: the minimal inhibitory concentration (MIC) with Streptococcus mutans [1] came to 8 µg/mL.

Take H-RWRWRWFGGGLKRFLKWFKRF-NH2: the MIC in the assay on Streptococcus mitis is 64 µg/mL; in the assay on Lacticaseibacillus casei, 8 µg/mL; against Streptococcus gordonii, 32 µg/mL; against Streptococcus sanguinis, 16 µg/mL; in the assay with Streptococcus mutans [1], 8 µg/mL; against Veillonella atypica, 16 µg/mL. H-RWRWRWFGGGRWRWRWF-NH2: the lowest concentration to inhibit growth in the assay with Streptococcus mutans [1] (MIC) was 16 µg/mL. The Time in the assay on Streptococcus mutans [2] came out at 90 min. For H-RWRWRWFPSGSPRWRWRWF-NH2, in that order: 32 µg/mL and 270 min. For H-RWRWRWFRWRWRWF-NH2, in that order: 16 µg/mL and 50 min. In turn, H-RWRWRWK-OH registered an MIC in the assay on Streptococcus mutans [1] of 32 µg/mL. Same read-out and setting: the same measure for H-RWRWRWR-OH: 32 µg/mL; for H-TILQSLKNIFK-OH: above 125 µg/mL; for H-VKKLAKLVRRF-NH2: 16 µg/mL. The same measure, in the same setting: for H-VKNLAELVHRF-NH2 the value was above 250 µg/mL; for H-VKQLLKIFNRF-NH2, 32 µg/mL; for H-VKTLLHIFQRF-NH2, 31.2 µg/mL. Regarding H-YLFQTWQHLFR-OH, the minimal inhibitory concentration (MIC) in the assay with Streptococcus mutans [1] was above 125 µg/mL.

H-YLLTEFQHLFK-OH: in the assay with Streptococcus mutans [1], the MIC is above 125 µg/mL.
